Test results taken from ChEMBL document CHEMBL1821635, “Synthesis and evaluation of aliphatic-chain hydroxamates capped with osthole derivatives as histone deacetylase inhibitors” (Eur J Med Chem, 2011).
Active and inactive are the calls of the source. No cut-off for these calls is given here.

How the values were obtained:
Histone deacetylase = test: Inhibition of HDAC from human HeLa nuclear extract using Boc-Lys(Ac)-AMC as substrate incubated 30 mins before substrate addition measured after 30 mins post substrate addition by fluorescence assay; type: protein assay
A549 = test: Antiproliferative activity against human A549 cells after 48 hrs by SRB assay; type: functional
In short: (§1)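 Cells seeded in medium with 5% FBS; after 24 h a T0 set fixed with 10% TCA. Compound or vehicle (0.1% DMSO) added for 48 h, then fixed with 10% TCA, stained with 0.4% SRB in 1% acetic acid, bound dye solubilized in 10 mM Trizma base, absorbance at 515 nm. GI50 = concentration halving net protein increase versus control, from [1−(Tx−T0)/(C−T0)]×100%.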

PC-3 = test: Antiproliferative activity against human PC3 cells after 48 hrs by SRB assay; type: functional; in short: as §1
[1] = Antiproliferative activity against human Hep3B cells after 48 hrs by SRB assay; type: functional, Hep 3B2; in short: as §1
Histone deacetylase 1 = Histone deacetylase 1 (Homo sapiens, UniProt Q13547); test: Inhibition of HDAC1 using KI-177 as substrate incubated 30 mins before substrate addition measured after 30 mins post substrate addition by fluorescence assay
Histone deacetylase 8 = molecular target: T1, Histone deacetylase 8 (Homo sapiens, UniProt Q9BY41); test: Inhibition of human HDAC8 using Boc-Lys(TFA)-AMC as substrate incubated 30 mins before substrate addition measured after 30 mins post substrate addition by fluorescence assay
T1 sequence (Q9BY41 whole entry): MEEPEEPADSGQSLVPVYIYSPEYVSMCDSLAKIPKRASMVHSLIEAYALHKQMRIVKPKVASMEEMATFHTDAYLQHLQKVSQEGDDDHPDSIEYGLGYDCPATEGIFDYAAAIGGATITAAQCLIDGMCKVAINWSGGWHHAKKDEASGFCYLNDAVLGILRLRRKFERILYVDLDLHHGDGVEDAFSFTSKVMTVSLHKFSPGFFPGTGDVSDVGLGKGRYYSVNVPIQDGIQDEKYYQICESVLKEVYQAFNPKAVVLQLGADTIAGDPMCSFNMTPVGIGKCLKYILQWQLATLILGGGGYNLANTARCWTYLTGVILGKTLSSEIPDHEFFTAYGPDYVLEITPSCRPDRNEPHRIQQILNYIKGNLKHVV

Histone deacetylase 4 = Histone deacetylase 4 (Homo sapiens, UniProt P56524); test: Inhibition of HDAC4 using Boc-Lys(TFA)-AMC as substrate incubated 30 mins before substrate addition measured after 30 mins post substrate addition by fluorescence assay
[2] = molecular target: T2, Protein deacetylase HDAC6 (Homo sapiens, UniProt Q9UBN7); test: Inhibition of HDAC6 using Boc-Lys(Ac)-AMC as substrate incubated 30 mins before substrate addition measured after 30 mins post substrate addition by fluorescence assay
T2 sequence (Q9UBN7 whole entry): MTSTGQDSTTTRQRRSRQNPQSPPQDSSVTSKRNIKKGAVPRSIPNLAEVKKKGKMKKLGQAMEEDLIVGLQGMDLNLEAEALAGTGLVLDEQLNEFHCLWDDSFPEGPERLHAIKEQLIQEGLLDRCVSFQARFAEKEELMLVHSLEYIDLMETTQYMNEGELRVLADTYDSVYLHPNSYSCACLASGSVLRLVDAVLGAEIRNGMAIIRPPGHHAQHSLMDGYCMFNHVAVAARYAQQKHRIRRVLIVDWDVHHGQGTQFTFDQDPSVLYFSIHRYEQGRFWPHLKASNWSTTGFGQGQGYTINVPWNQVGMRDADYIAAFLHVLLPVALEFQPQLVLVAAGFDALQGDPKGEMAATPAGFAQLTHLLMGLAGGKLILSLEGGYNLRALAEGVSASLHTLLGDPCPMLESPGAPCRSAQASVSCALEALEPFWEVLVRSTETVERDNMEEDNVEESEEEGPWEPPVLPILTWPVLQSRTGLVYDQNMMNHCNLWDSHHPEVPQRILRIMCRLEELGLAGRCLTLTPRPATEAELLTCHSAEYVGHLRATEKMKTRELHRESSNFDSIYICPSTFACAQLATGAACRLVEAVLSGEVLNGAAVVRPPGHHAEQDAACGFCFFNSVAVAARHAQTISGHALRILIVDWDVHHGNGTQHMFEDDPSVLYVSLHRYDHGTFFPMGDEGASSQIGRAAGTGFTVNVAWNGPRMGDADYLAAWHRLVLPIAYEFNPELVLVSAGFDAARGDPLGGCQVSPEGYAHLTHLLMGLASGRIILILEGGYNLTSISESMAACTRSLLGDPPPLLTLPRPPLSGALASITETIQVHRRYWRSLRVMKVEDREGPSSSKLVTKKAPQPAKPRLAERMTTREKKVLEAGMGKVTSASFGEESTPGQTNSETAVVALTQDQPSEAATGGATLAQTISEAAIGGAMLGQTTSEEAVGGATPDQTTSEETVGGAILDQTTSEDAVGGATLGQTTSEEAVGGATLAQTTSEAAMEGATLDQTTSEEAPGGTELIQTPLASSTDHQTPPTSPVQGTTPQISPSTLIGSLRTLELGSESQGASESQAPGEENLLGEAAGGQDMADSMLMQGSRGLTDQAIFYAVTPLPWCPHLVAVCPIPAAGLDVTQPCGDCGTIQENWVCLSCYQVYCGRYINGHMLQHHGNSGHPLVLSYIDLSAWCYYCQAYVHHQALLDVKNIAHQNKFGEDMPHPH

[3] = molecular target: T3, Histone deacetylase (Homo sapiens) (UniProt Q13547+O15379+Q9UBN7+Q92769+Q9UQL6+Q8WUI4+Q9BY41+Q96DB2+P56524+Q9UKV0+Q969S8); test: Inhibition of HDAC in human prostate cancer cells assessed as induction of hyperacetylation of histone H3 after 16 hrs by SDS-PAGE and Western blot analysis; type: cell-based; conditions: Cancer cell lines
In short: (§2)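 Cells exposed to inhibitor at […] for 16 h. Whole-cell lysates made in ice-cold Tris pH 7.4 buffer with Triton X-100, protease and phosphatase inhibitors, run on 13% SDS-PAGE gels. Western blot for acetylated histone H3 (polyclonal) or acetylated alpha-tubulin (monoclonal), beta-actin as loading control, HRP secondary, ECL detection.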

[4] = molecular target: T3, Histone deacetylase (Homo sapiens); test: Inhibition of HDAC in human prostate cancer cells assessed as induction of hyperacetylation of alpha-tubulin after 16 hrs by SDS-PAGE and Western blot analysis; type: cell-based; conditions: Cancer cell lines; in short: as §2

Histone deacetylase 4, sequence (P56524 whole entry): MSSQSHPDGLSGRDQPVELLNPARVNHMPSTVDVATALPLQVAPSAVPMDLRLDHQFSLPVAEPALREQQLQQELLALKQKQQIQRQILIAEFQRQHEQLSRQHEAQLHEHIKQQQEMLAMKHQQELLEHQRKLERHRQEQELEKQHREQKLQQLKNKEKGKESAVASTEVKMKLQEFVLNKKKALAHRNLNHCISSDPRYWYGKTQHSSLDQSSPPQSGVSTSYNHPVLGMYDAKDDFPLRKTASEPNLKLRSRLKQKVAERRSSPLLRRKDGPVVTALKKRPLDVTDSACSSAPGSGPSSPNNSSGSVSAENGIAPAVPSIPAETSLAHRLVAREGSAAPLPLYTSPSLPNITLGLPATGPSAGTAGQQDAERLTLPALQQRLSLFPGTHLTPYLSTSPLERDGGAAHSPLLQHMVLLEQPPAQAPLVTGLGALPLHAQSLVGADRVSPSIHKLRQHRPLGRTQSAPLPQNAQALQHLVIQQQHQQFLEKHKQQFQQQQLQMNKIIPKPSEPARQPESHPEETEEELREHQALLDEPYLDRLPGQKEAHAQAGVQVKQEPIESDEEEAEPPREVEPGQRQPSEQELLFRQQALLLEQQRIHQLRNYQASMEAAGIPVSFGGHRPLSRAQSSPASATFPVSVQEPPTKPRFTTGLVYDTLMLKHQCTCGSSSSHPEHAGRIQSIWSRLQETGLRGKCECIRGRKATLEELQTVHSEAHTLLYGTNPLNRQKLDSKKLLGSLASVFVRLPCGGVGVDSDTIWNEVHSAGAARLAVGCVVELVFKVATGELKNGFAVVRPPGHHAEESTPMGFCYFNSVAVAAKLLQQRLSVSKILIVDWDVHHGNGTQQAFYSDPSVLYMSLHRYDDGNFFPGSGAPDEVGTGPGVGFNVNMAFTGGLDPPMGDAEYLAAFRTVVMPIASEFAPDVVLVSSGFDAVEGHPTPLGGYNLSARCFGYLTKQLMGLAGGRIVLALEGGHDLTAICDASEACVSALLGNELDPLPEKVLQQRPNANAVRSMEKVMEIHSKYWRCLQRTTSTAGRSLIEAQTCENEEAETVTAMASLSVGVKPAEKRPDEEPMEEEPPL
Histone deacetylase 1, sequence (Q13547 whole entry): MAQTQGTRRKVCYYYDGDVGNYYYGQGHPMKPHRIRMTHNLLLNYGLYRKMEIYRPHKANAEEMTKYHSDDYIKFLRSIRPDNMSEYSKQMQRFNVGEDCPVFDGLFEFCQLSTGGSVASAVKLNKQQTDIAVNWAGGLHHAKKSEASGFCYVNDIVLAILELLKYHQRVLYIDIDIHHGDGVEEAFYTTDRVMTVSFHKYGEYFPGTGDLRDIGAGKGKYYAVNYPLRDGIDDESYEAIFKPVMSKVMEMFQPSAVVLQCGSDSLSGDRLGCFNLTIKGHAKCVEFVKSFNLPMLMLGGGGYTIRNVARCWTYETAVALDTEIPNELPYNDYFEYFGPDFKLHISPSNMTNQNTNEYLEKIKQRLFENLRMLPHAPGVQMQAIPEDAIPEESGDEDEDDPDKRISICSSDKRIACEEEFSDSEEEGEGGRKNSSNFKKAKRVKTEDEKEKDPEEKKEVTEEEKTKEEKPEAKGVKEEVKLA

SMILES	IC50 (Histone deacetylase) [µM]	GI50 (A549; Homo sapiens, A549, 48 h) [µM]	GI50 (PC-3; Homo sapiens, PC-3, 48 h) [µM]	GI50 ([1]; Homo sapiens, Hep3B, 48 h) [µM]	IC50 (Histone deacetylase 1) [µM]	IC50 (Histone deacetylase 8) [µM]	IC50 (Histone deacetylase 4) [µM]	IC50 [2] [µM]	inhibition [3]	inhibition [4]	GI50 (A549) [µM]	GI50 (PC-3) [µM]	GI50 [1] [µM]
CC(C)CCc1c(OCCCCCC(=O)NO)ccc2c1OC(=O)CC2	0.4255	> 30	> 30	> 30									
CC(C)CCc1c(OCCCCCCCC(=O)NO)ccc(CCC(=O)NO)c1O	0.0289	2.67	1.73	1.27	0.0415	0.279	> 10	0.0142					
CC(C)CCc1c(OCCCCCC(=O)NO)ccc(CCC(=O)NO)c1O	0.2099	5.41	2.52	1.98									
CC(C)CCc1c(OCCCCC(=O)NO)ccc(CCC(=O)NO)c1O	0.4263	10	14.4	14.1									
CC(C)CCc1c(OCCCCCCC(=O)NO)ccc2c1OC(=O)CC2	0.0237	> 30	> 30	> 30	0.0527	1.08	> 10	0.04					
CC(C)CCc1c(OCCCCCCCC(=O)NO)ccc2ccc(=O)oc12	0.039	2.19		3.58									
CC(C)CCc1c(OCCCCCCC(=O)NO)ccc2ccc(=O)oc12	0.0222	0.66		0.75	0.0323	0.553	> 10	0.0152	Dose-dependent effect	Dose-dependent effect			
CC(C)CCc1c(OCCCCCC(=O)NO)ccc2ccc(=O)oc12	0.1282	0.87		0.8									
O=C(CCCCCCC(=O)Nc1ccccc1)NO [VORINOSTAT]											0.79	1.02	1.21
CC(C)CCc1c(OCCCCCCCC(=O)NO)ccc2c1OC(=O)CC2	0.1117	> 30	> 30	> 30									
CC(C)CCc1c(OCCCCC(=O)NO)ccc2ccc(=O)oc12	0.5232	2.76	1.94	1.31									
CC(C)CCc1c(OCCCCC(=O)NO)ccc2c1OC(=O)CC2	0.7116	> 30	> 30	> 30									
CC(C)CCc1c(OCCCCCCC(=O)NO)ccc(CCC(=O)NO)c1O	0.0246	6.16	4.73	4.72	0.0429	0.268	> 10	0.0159	inactive	inactive			
